Measurements taken from ChEMBL document CHEMBL5344404, “Design and optimization of oestrogen receptor PROTACs based on 4-hydroxytamoxifen” (Eur J Med Chem, 2022).
The source made the active and inactive calls. No cut-off for these calls is given here.

Tests used:
[1] = target: T1, Protein cereblon/Estrogen receptor (Homo sapiens, UniProt P03372+Q96SW2); test: PROTAC activity at CRBN/ERalpha in human MCF7 cells assessed as reduction in ERalpha protein level at 1 uM measured after 24 hrs by Western blot analysis; assay type: cell-based
In short: (§1)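 MCF-7 cells given the PROTAC at 1 µM for periods of 1–48 h, with DMSO controls held 48 h. Cell lysates immunoblotted for ERα.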
Target sequence in this assay (P03372 whole entry, looked up): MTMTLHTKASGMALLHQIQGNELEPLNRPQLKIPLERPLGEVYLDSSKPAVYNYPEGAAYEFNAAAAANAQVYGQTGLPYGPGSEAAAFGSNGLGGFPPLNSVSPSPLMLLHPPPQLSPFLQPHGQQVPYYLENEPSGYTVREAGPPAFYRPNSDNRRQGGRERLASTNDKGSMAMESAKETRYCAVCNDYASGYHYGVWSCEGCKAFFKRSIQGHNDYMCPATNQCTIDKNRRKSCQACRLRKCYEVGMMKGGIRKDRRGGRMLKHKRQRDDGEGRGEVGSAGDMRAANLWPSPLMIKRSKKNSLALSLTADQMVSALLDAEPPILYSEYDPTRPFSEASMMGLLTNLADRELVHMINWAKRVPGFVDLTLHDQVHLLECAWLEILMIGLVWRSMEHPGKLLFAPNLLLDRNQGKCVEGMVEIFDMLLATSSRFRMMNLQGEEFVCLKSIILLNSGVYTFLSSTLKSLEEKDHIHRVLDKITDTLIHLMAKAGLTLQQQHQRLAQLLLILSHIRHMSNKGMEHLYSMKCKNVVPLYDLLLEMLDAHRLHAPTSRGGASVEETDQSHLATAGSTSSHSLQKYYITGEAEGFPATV
Target sequence in this assay (Q96SW2 whole entry, looked up): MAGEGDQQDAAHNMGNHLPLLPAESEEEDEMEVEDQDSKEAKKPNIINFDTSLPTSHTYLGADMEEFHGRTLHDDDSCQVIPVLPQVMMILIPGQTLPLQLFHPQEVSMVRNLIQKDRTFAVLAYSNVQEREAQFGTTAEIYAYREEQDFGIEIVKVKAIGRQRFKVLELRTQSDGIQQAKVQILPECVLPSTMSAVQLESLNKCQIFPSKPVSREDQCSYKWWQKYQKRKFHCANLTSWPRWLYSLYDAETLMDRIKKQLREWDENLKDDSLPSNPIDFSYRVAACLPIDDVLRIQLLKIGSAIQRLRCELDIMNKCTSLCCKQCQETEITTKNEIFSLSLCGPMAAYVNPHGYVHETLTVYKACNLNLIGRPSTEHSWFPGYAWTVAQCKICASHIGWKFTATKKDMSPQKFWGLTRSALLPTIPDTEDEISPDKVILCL

[2] = target: T1, Protein cereblon/Estrogen receptor; test: PROTAC activity at CRBN/ERalpha in human MCF7 cells assessed as reduction in ERalpha protein level at 5 to 10 uM measured after 24 hrs by Western blot analysis; assay type: cell-based; details: dose 5-10 µM
In short: (§2)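 MCF-7 breast cancer cells exposed to the PROTAC over a concentration series for 24 h. ERα in cell lysates then assessed by immunoblotting.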
Target sequence in this assay (P03372 whole entry, looked up): as the sequence (P03372 whole entry, looked up) above
Target sequence in this assay (Q96SW2 whole entry, looked up): as the sequence (Q96SW2 whole entry, looked up) above

[3] = target: T2, von Hippel-Lindau disease tumor suppressor/Estrogen receptor (Homo sapiens, UniProt P03372+P40337); test: PROTAC activity at VHL E3 ligase/ERalpha in human MCF7 cells assessed as reduction in ERalpha protein level incubated for 24 hrs by Western blot analysis; assay type: cell-based
In short: (§3)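 MCF-7 cells treated 24 h across a broad concentration range. ERα quantified on Western blots and normalized to GAPDH, then plotted against PROTAC concentration to give DC50 (concentration giving 50% protein degradation). Replicates: 2 biological for the CRBN series, triplicates for the VHL series.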
Target sequence in this assay (P03372 whole entry): as the sequence (P03372 whole entry, looked up) above
Target sequence in this assay (P40337 whole entry): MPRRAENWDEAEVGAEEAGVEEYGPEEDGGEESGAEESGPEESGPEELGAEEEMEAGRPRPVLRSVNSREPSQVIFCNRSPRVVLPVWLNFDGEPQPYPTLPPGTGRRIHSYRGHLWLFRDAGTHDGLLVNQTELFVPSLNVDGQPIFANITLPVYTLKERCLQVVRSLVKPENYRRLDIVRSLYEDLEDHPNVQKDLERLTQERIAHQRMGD

[4] = target: T2, von Hippel-Lindau disease tumor suppressor/Estrogen receptor; test: PROTAC activity at VHL E3 ligase/ERalpha in human MCF7 cells assessed as reduction in ERalpha protein level at 2500 nM pretreated with carfilzomib at 1 uM for 30 mins followed by compound addition and measured after 6 hrs by Western blot analysis; assay type: cell-based
Target sequence in this assay (P03372 whole entry, looked up): as the sequence (P03372 whole entry, looked up) above
Target sequence in this assay (P40337 whole entry, looked up): as the sequence (P40337 whole entry) above

[5] = target: T2, von Hippel-Lindau disease tumor suppressor/Estrogen receptor; test: PROTAC activity at VHL E3 ligase/ERalpha in human T47D cells assessed as reduction in ERalpha protein level at 0.01 to 10 uM incubated for 24 hrs by Western blot analysis; assay type: cell-based; details: dose 0.01-10 µM
Target sequence in this assay (P03372 whole entry, looked up): as the sequence (P03372 whole entry, looked up) above
Target sequence in this assay (P40337 whole entry, looked up): as the sequence (P40337 whole entry) above

[6] = target: T2, von Hippel-Lindau disease tumor suppressor/Estrogen receptor; test: PROTAC activity at VHL E3 ligase/ERalpha in human MCF7 cells assessed as reduction in ERalpha protein level at 2500 nM pretreated with MLN4924 at 1 uM for 30 mins followed by compound addition and measured after 6 hrs by Western blot analysis; assay type: cell-based
Target sequence in this assay (P03372 whole entry, looked up): as the sequence (P03372 whole entry, looked up) above
Target sequence in this assay (P40337 whole entry, looked up): as the sequence (P40337 whole entry) above

[7] = target: T2, von Hippel-Lindau disease tumor suppressor/Estrogen receptor; test: PROTAC activity at VHL E3 ligase/ERalpha in human MCF7 cells assessed as reduction in ERalpha protein level at 10 nM incubated for 24 hrs by Western blot analysis; assay type: cell-based
Target sequence in this assay (P03372 whole entry, looked up): as the sequence (P03372 whole entry, looked up) above
Target sequence in this assay (P40337 whole entry, looked up): as the sequence (P40337 whole entry) above

[8] = target: Estrogen receptor/E3 ubiquitin-protein ligase XIAP (Homo sapiens, UniProt P03372+P98170); test: PROTAC activity at XIAP/ERalpha (unknown origin); assay type: protein assay
Estrogen receptor/E3 ubiquitin-protein ligase XIAP, sequence (P03372 whole entry): as the sequence (P03372 whole entry, looked up) above
Estrogen receptor/E3 ubiquitin-protein ligase XIAP, sequence (P98170 whole entry): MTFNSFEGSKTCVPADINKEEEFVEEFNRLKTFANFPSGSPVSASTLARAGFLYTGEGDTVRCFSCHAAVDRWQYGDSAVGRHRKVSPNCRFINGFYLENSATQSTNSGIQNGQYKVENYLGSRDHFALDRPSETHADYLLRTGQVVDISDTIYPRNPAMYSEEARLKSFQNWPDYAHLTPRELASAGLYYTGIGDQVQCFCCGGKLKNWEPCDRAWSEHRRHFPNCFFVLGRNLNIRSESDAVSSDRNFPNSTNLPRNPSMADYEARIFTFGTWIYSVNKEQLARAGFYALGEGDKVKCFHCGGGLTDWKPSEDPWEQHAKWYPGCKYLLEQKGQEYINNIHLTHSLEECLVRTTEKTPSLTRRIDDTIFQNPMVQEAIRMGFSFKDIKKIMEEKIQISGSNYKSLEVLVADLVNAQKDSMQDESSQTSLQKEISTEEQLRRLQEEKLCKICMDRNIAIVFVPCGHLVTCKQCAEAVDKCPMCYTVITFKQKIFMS

[9] = target: T1, Protein cereblon/Estrogen receptor; test: PROTAC activity at CRBN/ERalpha in human MCF7 cells assessed as reduction in ERalpha protein level at 1 to 5 uM incubated for 24 hrs by Western blot analysis; assay type: cell-based; details: dose 1-5 µM; in short: as §2
Target sequence in this assay (P03372 whole entry, looked up): as the sequence (P03372 whole entry, looked up) above
Target sequence in this assay (Q96SW2 whole entry, looked up): as the sequence (Q96SW2 whole entry, looked up) above

[10] = target: T1, Protein cereblon/Estrogen receptor; test: PROTAC activity at CRBN/ERalpha in human MCF7 cells assessed as reduction in ERalpha protein level at 1 uM pretreated with MLN4924 at 1 uM for 1 hr followed by compound addition for 12 hrs by Western blot analysis; assay type: cell-based
In short: (§4)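 Rescue assay in MCF-7 cells. Cells pre-treated 1 h with bortezomib 1 µM or MLN4924 1 µM, then given the PROTAC at 1 µM for 12 h. ERα read by immunoblot.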
Target sequence in this assay (P03372 whole entry, looked up): as the sequence (P03372 whole entry, looked up) above
Target sequence in this assay (Q96SW2 whole entry, looked up): as the sequence (Q96SW2 whole entry, looked up) above

[11] = target: T1, Protein cereblon/Estrogen receptor; test: PROTAC activity at CRBN/ERalpha in human MCF7 cells assessed as reduction in ERalpha protein level at 1 uM pretreated with bortezomib at 1 uM for 1 hr followed by compound addition for 12 hrs by Western blot analysis; assay type: cell-based; in short: as §4
Target sequence in this assay (P03372 whole entry, looked up): as the sequence (P03372 whole entry, looked up) above
Target sequence in this assay (Q96SW2 whole entry, looked up): as the sequence (Q96SW2 whole entry, looked up) above

[12] = target: T1, Protein cereblon/Estrogen receptor; test: PROTAC activity at CRBN/ERalpha in human MCF7 cells assessed as reduction in ERalpha protein level incubated for 24 hrs by Western blot analysis; assay type: cell-based; in short: as §3
Target sequence in this assay (P03372 whole entry): as the sequence (P03372 whole entry, looked up) above
Target sequence in this assay (Q96SW2 whole entry): as the sequence (Q96SW2 whole entry, looked up) above

[13] = target: T1, Protein cereblon/Estrogen receptor; test: PROTAC activity at CRBN/ERalpha in human MCF7 cells assessed as reduction in ERalpha protein level at 1 uM measured after 1 to 12 hrs by Western blot analysis; assay type: cell-based; details: time 1-12 hrs; in short: as §1
Target sequence in this assay (P03372 whole entry, looked up): as the sequence (P03372 whole entry, looked up) above
Target sequence in this assay (Q96SW2 whole entry, looked up): as the sequence (Q96SW2 whole entry, looked up) above

[14] = target: T2, von Hippel-Lindau disease tumor suppressor/Estrogen receptor; test: PROTAC activity at VHL/ERalpha (unknown origin); assay type: protein assay
Target sequence in this assay (P03372 whole entry): as the sequence (P03372 whole entry, looked up) above
Target sequence in this assay (P40337 whole entry): as the sequence (P40337 whole entry) above

[15] = target: T2, von Hippel-Lindau disease tumor suppressor/Estrogen receptor; test: PROTAC activity at VHL E3 ligase/ERalpha in human MCF7 cells assessed as reduction in ERalpha protein level at 0.01 to 10 uM incubated for 24 hrs by Western blot analysis; assay type: cell-based; details: dose 0.01-10 µM
In short: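 MCF-7 cells incubated with the PROTAC at several concentrations for 24 h. Lysates analysed by immunoblotting for ERα.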
Target sequence in this assay (P03372 whole entry, looked up): as the sequence (P03372 whole entry, looked up) above
Target sequence in this assay (P40337 whole entry, looked up): as the sequence (P40337 whole entry) above

Compound: CC/C(=C(\c1ccc(O)cc1)c1ccc(OCCN(C)C(=O)CCc2cn(CCOCCOCCOCCNc3cccc4c3C(=O)N(C3CCC(=O)N(C)C3=O)C4=O)nn2)cc1)c1ccccc1 (configuration not stated)
- Activity [1]: inactive
- Activity [2]: Active

Compound: CC/C(=C(\c1ccc(O)cc1)c1ccc(OCCN(C)C(=O)CCc2cn(CCCC(=O)N[C@H](C(=O)N3C[C@H](O)C[C@H]3C(=O)N[C@@H](C)c3ccc(-c4scnc4C)cc3)C(C)(C)C)nn2)cc1)c1ccccc1
- EC50 [3]: 4.5 nM
- Activity [4]: inactive
- Activity [5]: Active
- Activity [6]: inactive
- Activity [7]: Active

Compound: CNCC(=O)N[C@H](C(=O)N1Cc2cc(OCCOCCOCCOCCOc3ccc(Oc4c(-c5ccc(O)cc5)sc5cc(O)ccc45)cc3)ccc2C[C@H]1C(=O)N[C@@H]1CCCc2ccccc21)C(C)(C)C
- EC50 [8]: < 1000 nM

Compound: CC/C(=C(\c1ccc(O)cc1)c1ccc(OCCN(C)C(=O)CCc2cn(CCCCCC(=O)N[C@H](C(=O)N3C[C@H](O)C[C@H]3C(=O)N[C@@H](C)c3ccc(-c4scnc4C)cc3)C(C)(C)C)nn2)cc1)c1ccccc1
- EC50 [3]: 5.3 nM
- Activity [4]: inactive
- Activity [5]: Active
- Activity [6]: inactive
- Activity [7]: Active

Compound: CC/C(=C(\c1ccc(O)cc1)c1ccc(OCCN(C)C(=O)CCc2cn(CCOCCNc3cccc4c3C(=O)N(C3CCC(=O)NC3=O)C4=O)nn2)cc1)c1ccccc1 (configuration not stated)
- Activity [9]: Active

Compound: CC/C(=C(\c1ccc(O)cc1)c1ccc(OCCN(C)C(=O)CCc2cn(CCOCCOCCOCCNc3cccc4c3C(=O)N(C3CCC(=O)NC3=O)C4=O)nn2)cc1)c1ccccc1 (configuration not stated)
- Activity [10]: inactive
- Activity [11]: inactive
- EC50 [12]: 11.9 nM
- Activity [13]: inactive
- Activity [9]: Active

Compound: CC[C@H](C)[C@H](NC(=O)[C@H](Cc1ccc(O)cc1)NC(=O)[C@@H]1CC(O)CN1C(=O)[C@H](C)NC(=O)[C@H](CC(C)C)NC(=O)CCCCCCC(=O)NCC(=O)OC1CC[C@H]2[C@@H]3CCc4cc(O)ccc4[C@H]3CC[C@]12C)C(=O)O (some centres not stated)
- EC50 [14]: 16000 nM

Compound: CC/C(=C(\c1ccc(O)cc1)c1ccc(OCCN(C)C(=O)COCCOCCOCCOc2cccc(C(=O)c3csc([C@@H]4CCCN4C(=O)[C@@H](NC(=O)[C@H](C)NC)C4CCCCC4)n3)c2)cc1)c1ccccc1
- EC50 [8]: 10 nM

Compound: CC/C(=C(\c1ccc(O)cc1)c1ccc(OCCN(C)C(=O)CCc2cn(CCCC(=O)N[C@H](C(=O)N3C[C@@H](O)C[C@H]3C(=O)N[C@@H](C)c3ccc(-c4scnc4C)cc3)C(C)(C)C)nn2)cc1)c1ccccc1
- Activity [15]: inactive
